Test results published in PMC7004511 (Cancer Science, 2020).
Entries after “also recorded” stand apart in the source; their conditions may differ. Read-outs that look alike come from different tables or passages of the source.

Assays:
Phase I dose escalation = type: in vivo, human
[1] = Pharmacokinetics of vorinostat in serum; type: in vivo, human; conditions: for AUC(0-t): AUC last
Summary of the method: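 Patients with EGFR-mutated (exon 19 deletion or L858R) NSCLC carrying the BIM deletion polymorphism received oral vorinostat once daily on days 1-7 (200, 300 or 400 mg) with oral gefitinib 250 mg once daily, in 14-day cycles. Vorinostat was quantified in serum. Tmax is given as a median, and t1/2 and Cmax as mean ± SD per dose level.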

[2] = Pharmacokinetics of gefitinib in plasma; type: in vivo, human
[3] = test system: acetylated histone H3 (Lys27); assay: Pharmacodynamics: western blotting of PBMC protein, acetylated histone H3; type: in vivo, human
[4] = test system: proapoptotic BIM protein (BIMEL); assay: Pharmacodynamics: western blotting of PBMC protein, BIMEL; type: in vivo, human
[5] = test system: T790M‐positive EGFR‐mutated NSCLC cells; conditions: in vitro; cited from earlier work
[6] = test system: BIM deletion polymorphism‐positive EGFR‐mutated NSCLC cell lines (PC‐3); conditions: cited from earlier work
[7] = biweekly, plus erlotinib 150 mg daily or gefitinib 250 mg daily; cited from earlier work
[8] = human, po, 200 mg, mean (SD), vorinostat Level 1 (200 mg) oral, n=3
[9] = human, po, 200 mg, median (range), vorinostat Level 1 (200 mg) oral, n=3
[10] = 4 h after dose on day 2 of cycle 1, all levels

SMILES: O=C(CCCCCCC(=O)Nc1ccccc1)NO [Vorinostat, suberoylanilide hydroxamic acid]
- Recommended phase II dose (RP2D) of vorinostat (Phase I dose escalation; biweekly, combined with gefitinib 250 mg daily): 400 mg/day
- Recommended phase II dose (RP2D) of vorinostat (Phase I dose escalation; combined with gefitinib): 400 mg
- half-life ([1]; human, po, 200 mg): 3.6 h
- AUC(0-inf) [1, 8]: 2.43 µM·h
- AUC(0-inf) [1, 9]: 2.83 µM·h
- AUC(0-t) [1, 8]: 2.34 µM·h
- AUC(0-t) [1, 9]: 2.72 µM·h
- Cmax ([1]; human, po, 200 mg, C max, mean (SD), vorinostat Level 1 (200 mg) oral, n=3): 602 nM
- Tmax ([1]; human, po, 300 mg): 3.3 h
- Tmax ([1]; human, po, 400 mg): 3.5 h
- half-life ([1]; human, po, 400 mg): 2.1 h
- Cmax ([1]; read-out: C max, median (range), vorinostat Level 1 (200 mg) oral, n=3): 615 nM
- Cmax ([1]; read-out: C max, median (range), vorinostat Level 3 (400 mg) oral, n=6): 944 nM
- T max, median (range) ([1]; vorinostat Level 1 (200 mg) oral, n=3): 2.0 (1.1‐4.0) h
- T max, median (range) ([1]; vorinostat Level 3 (400 mg) oral, n=6): 4.0 (0.9‐4.1) h
- Effect of vorinostat on the pharmacokinetics of gefitinib ([2]; vorinostat 200, 300, 400 mg groups compared): unlikely to affect the pharmacokinetics of gefitinib; also recorded: did not affect the dynamics of gefitinib
- Patients with increased acetylated histone H3 protein expression [3, 10]: 10/11
- Patients with increased acetylated histone H3 protein expression ([3]; all levels): 91%
- Patients with increased acetylated histone H3 protein expression ([3]; level 1 (200 mg)): 3/3
- Patients with increased acetylated histone H3 protein expression ([3]; level 2 (300 mg)): 3/3
- Patients with increased acetylated histone H3 protein expression ([3]; level 3 (400 mg)): 4/5
- Patients with increased proapoptotic BIM protein (BIMEL) expression [4, 10]: 5/11
- Patients with increased proapoptotic BIM protein (BIMEL) expression ([4]; 4 h after dose on day 2 of cycle 1, all levels, listed as vorinostat): five of 11
- Patients with increased proapoptotic BIM protein (BIMEL) expression ([4]; all levels): 45.5%
- Patients with increased proapoptotic BIM protein (BIMEL) expression ([4]; level 1 (200 mg)): 1/3
- Patients with increased proapoptotic BIM protein (BIMEL) expression ([4]; level 2 (300 mg)): 3/3
- Patients with increased proapoptotic BIM protein (BIMEL) expression ([4]; level 3 (400 mg)): 1/5
- Sensitization of cells to gefitinib [5]: did not sensitize T790M‐positive EGFR‐mutated NSCLC cells to gefitinib
- Resensitization of cells to EGFR-TKI by addition of vorinostat [6]: could resensitize these cells to EGFR‐TKI
- Recommended dose of vorinostat [7]: 400 mg/day

SMILES: C=CC(=O)Nc1cc(Nc2nccc(-c3cn(C)c4ccccc34)n2)c(OC)cc1N(C)CCN(C)C [osimertinib]
- Sensitivity to osimertinib-induced apoptosis [6]: resistant to osimertinib‐induced apoptosis

SMILES: COc1cc2ncnc(Nc3ccc(F)c(Cl)c3)c2cc1OCCCN1CCOCC1 [Gefitinib]
- Recommended phase II dose (RP2D) of gefitinib (Phase I dose escalation; daily, with vorinostat 400 mg/day biweekly): 250 mg
- Median T max of gefitinib ([2]; gefitinib 250 mg, vorinostat 200 mg group): 4 h
